Experimental data pooled from the literature.
Target: SNF-related serine/threonine-protein kinase (SNRK, Homo sapiens, UniProt Q9NRH2)
Sequence (Q9NRH2 1-765, as in one of the studies): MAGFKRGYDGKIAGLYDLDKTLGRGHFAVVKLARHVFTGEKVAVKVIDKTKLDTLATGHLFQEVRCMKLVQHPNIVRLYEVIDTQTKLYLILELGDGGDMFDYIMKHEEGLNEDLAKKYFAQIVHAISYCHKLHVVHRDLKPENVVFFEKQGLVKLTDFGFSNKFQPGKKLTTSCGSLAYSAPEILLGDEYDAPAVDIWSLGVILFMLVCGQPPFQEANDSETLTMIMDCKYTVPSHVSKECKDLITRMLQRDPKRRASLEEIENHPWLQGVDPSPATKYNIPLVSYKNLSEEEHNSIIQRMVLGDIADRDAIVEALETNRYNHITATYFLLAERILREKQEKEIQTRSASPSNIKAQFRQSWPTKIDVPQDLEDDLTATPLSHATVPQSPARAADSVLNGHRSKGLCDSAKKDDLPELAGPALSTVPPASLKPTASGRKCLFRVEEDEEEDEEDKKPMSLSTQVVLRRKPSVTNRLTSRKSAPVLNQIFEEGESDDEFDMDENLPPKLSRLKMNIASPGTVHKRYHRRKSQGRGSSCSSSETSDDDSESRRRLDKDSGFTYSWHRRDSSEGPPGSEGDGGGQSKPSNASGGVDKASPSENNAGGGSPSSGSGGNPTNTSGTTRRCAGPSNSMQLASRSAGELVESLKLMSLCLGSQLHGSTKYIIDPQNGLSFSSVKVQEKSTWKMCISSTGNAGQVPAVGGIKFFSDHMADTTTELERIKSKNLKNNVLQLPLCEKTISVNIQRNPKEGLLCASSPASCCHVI

CN(c1nccc(-c2cnn3ncccc23)n1)C1CC1 — remaining binding (binding; 1 µM): 100%
c1cncc(-c2cccc(Nc3nccc(NC4CCCCC4)n3)c2)c1 — remaining binding (binding; competition with immobilised ligand; 10 µM): 69%
COc1cc(-c2cn(C3CCc4c(F)cccc4N(CC(F)(F)F)C3=O)nn2)ccc1-n1cnc(C)c1 (stereo not shown) — remaining binding (cell-free assay; competition with immobilised ligand; 1 µM): 100%
Cc1cnn2ncc(-c3ccnc(N(C)C)n3)c2c1 — remaining binding (binding; 1 µM): 79%
O=C(NCCCN1CCOCC1)c1ccc(Nc2nccc(-c3cc4ccccc4s3)n2)cc1 — remaining binding (binding; competition with immobilised ligand; 1 µM): 99%
O=C(Nc1c[nH]nc1C(=O)NC1CCNCC1)c1cc(F)cc(F)c1 — remaining binding (binding; competition with immobilised ligand; 1 µM): 97%
CS(=O)(=O)NCC[C@H](NC(=O)c1cncc2c1cnn2-c1ccc(F)cc1)c1ccnc(S(C)(=O)=O)c1 — remaining binding (cell-free assay; competition with immobilised ligand; 1 µM): 100%
N[C@@H]1CCN(c2nccc(-c3cnn4ncccc34)n2)C1 — remaining binding (binding; 1 µM): 100%
C[C@H](c1ccnc(Nc2nc3ccc(-c4cc(N(C)C)ncn4)cc3[nH]2)c1)N1CCN(C(=O)CC(F)(F)F)CC1 — remaining binding (cell-free assay; competition with immobilised ligand; 0.1 µM): 100%
CN(C)c1nccc(-c2cnc3ncccn23)n1 — remaining binding (binding; 1 µM): 91%
COc1cnc(Nc2cccc(S(N)(=O)=O)c2)nc1N1CCN(c2ccccc2)CC1 — remaining binding (binding; competition with immobilised ligand; 1 µM): 88%
COc1ncc2cc3ccccc3nc2c1C#N — remaining binding (cell-free assay; competition with immobilised ligand; 5 µM): 100%
O=C(Nc1cccnn1)N1CCC(=Cc2cccc(Oc3ccc(C(F)(F)F)cn3)c2)CC1 — remaining binding (cell-free assay; competition with immobilised ligand; 1 µM): 100%
C[C@@H]1CCN(c2nccc(-c3cnn4ncccc34)n2)C1 — remaining binding (binding; 1 µM): 92%
COc1ccc2c(c1)O[C@H](c1ccc(OC)c(OC)c1)C[C@@H]2NC(=O)C1(c2ccc3c(c2)OC(F)(F)O3)CC1 — remaining binding (cell-free assay; competition with immobilised ligand; 1 µM): 92%
Cc1cnc(Nc2ccc(C(=O)N3CCC(N4CCCC4)CC3)cc2)nc1-c1cc2ccccc2s1 — remaining binding (binding; competition with immobilised ligand; 1 µM): 100%
C=CC(=O)N1CCC(C(=O)NCC(=O)N2CCN(c3nc(-c4cnc(N)nc4C(F)F)nc(N4CCOCC4)n3)CC2)CC1 — remaining binding (binding; competition with immobilised ligand; 1 µM): 99%
O=C(c1ccc(Nc2nccc(-c3cc4ccccc4s3)n2)cc1)N1CCC(N2CCCC2)CC1 — remaining binding (binding; competition with immobilised ligand; 1 µM): 100%
c1cnn2ncc(-c3ccnc(N4CCC45COC5)n3)c2c1 — remaining binding (binding; 1 µM): 67%
COc1cnc(Nc2cccc(S(N)(=O)=O)c2)nc1N1CCN(c2ccccc2)C(=O)C1 — remaining binding (binding; competition with immobilised ligand; 1 µM): 85%
O=c1nc(-c2ccccn2)sc2ccccc12 — remaining binding (binding; competition with immobilised ligand; 1 µM): 100%
CN(CCCC(F)(F)F)c1nccc(-c2cnn3ncccc23)n1 — remaining binding (binding; 1 µM): 100%
